This is an account of results in ChEMBL document CHEMBL3085708, “Identification and profiling of 3,5-dimethyl-isoxazole-4-carboxylic acid [2-methyl-4-((2S,3'S)-2-methyl-[1,3']bipyrrolidinyl-1'-yl)phenyl] amide as histamine H(3) receptor antagonist for the treatment of depression” (Bioorg Med Chem Lett, 2013).

Active and inactive are the calls of the source. The rule behind the calls is not given here.

A short description of data set [1]: Dissociation constant, pKa of the compound. The data set is classed as physicochemical.
The next data set addresses Histamine receptor H3 (Macaca mulatta, UniProt Q865E1). As to the kind of experiment: Displacement of [3H]N-alpha-methylhistamine from recombinant rhesus monkey histamine H3 receptor transfected in CHO cells after 1 hr by scintillation counting analysis. The data set is classed as cell-based. In outline: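 Membranes from CHO cells stably expressing recombinant rhesus monkey H3 receptor; displacement of [3H]N-α-methyl-histamine, reported as Ki.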

A further data set relates to Rattus norvegicus. The data set can be described thus: Antidepression-like activity in rat assessed as decrease in immobility time at 60 mg/kg, po by forced swimming test. The data set is classed as functional, organism-based. Also on record: dose 60 mg/kg. In a few lines: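 Rat forced-swim test, immobility time as read-out. Test agent given po in MC/0.6% + H2O at 1, 3 and 10 mg/kg; imipramine reference at 60 mg/kg po.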

Sequence of Histamine receptor H3 (Q865E1 whole entry): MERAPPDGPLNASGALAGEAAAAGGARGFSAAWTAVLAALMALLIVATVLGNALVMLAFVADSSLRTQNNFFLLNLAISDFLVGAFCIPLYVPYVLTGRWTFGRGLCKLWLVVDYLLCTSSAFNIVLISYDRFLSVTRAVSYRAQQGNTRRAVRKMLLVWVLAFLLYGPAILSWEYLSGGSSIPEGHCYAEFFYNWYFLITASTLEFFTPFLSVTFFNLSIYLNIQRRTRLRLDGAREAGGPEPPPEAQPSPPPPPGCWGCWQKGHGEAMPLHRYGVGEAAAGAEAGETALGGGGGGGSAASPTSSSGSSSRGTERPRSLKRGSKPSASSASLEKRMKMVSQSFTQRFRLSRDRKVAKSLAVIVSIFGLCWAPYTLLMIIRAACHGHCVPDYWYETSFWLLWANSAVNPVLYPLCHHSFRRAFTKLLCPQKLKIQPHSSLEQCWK

Usually pKa stands for the negative logarithm of the acid dissociation constant. In data set [1], `Cc1cc(N2CC[C@H](N3CCC[C@@H]3C)C2)ccc1NC(=O)c1cc(C)n(C)n1` yielded a pKa of 10.1.

What is called Ki is a dissociation constant, usually derived from enzyme kinetics or from competition with a known ligand. As for `Cc1cccc(C(=O)Nc2ccc(N3CC[C@H](N4CCC[C@@H]4C)C3)cc2C)n1`, the Ki at Histamine receptor H3 is 1.4 nM. This compound gave a pKa in data set [1] of 10.1.

As to `Cc1nc(N2CC[C@H](N3CCC[C@@H]3C)C2)ccc1NC(=O)Cc1ccccc1`, in data set [1], the pKa turned out to be 9.9. The same measure, in the same setting: with `Cc1nc(N2CC[C@H](N3CCC[C@@H]3C)C2)ccc1NC(=O)c1cccc2ccccc12` the figure was 9.9. As to `Cc1nc(N2CC[C@H](N3CCC[C@@H]3C)C2)ccc1NC(=O)c1ccccc1`, at Histamine receptor H3, the Ki was 3 nM. Moreover, the pKa in data set [1] came to 9.9. On to `CN(C)CCCN1c2ccccc2CCc2ccccc21`, for which the outcome with Rattus norvegicus was Active. Turning to `Cc1cc(C(=O)Nc2ccc(N3CC[C@H](N4CCC[C@@H]4C)C3)cc2C)n[nH]1`, the pKa in data set [1] was found to be 12.1. Consider `Cc1cc(N2CC[C@H](N3CCC[C@@H]3C)C2)ccc1NC(=O)c1ccoc1`, for which the pKa in data set [1] is 10.1. For `Cc1cc(C(=O)Nc2ccc(N3CC[C@H](N4CCC[C@@H]4C)C3)cc2C)on1`, in data set [1], the pKa is 10.1.

In data set [1], `Cc1cc(N2CC[C@H](N3CCC[C@@H]3C)C2)ccc1NC(=O)c1cc(F)ccc1C` displayed a pKa of 10.1. For `Cc1nc(N2CC[C@H](N3CCC[C@@H]3C)C2)ccc1NS(=O)(=O)c1ccc(F)c(F)c1`, in data set [1], the pKa worked out at 10. The same measure, in the same setting: under `Cc1cc(N2CC[C@H](N3CCC[C@@H]3C)C2)ccc1NC(=O)c1ccco1` stands 10.1; under `Cc1nc(C(=O)Nc2ccc(N3CC[C@H](N4CCC[C@@H]4C)C3)cc2C)co1`, 10.1.
